From ChEMBL document CHEMBL3627671, “Novel derivatives of nitro-substituted salicylic acids: Synthesis, antimicrobial activity and cytotoxicity” (Bioorg Med Chem, 2015)
In brackets after ≈: the same amount, converted by molar mass.

Experiments:
Assay type in all cases: functional
[1] = system: Trichophyton mentagrophytes; experiment: Antifungal activity against Trichophyton mentagrophytes 445 after 24 hrs by microdilution broth method; conditions: Trichophyton mentagrophytes, 445, 24 h
Lichtheimia corymbifera [2] = experiment: Antifungal activity against Absidia corymbifera 272 after 24 hrs by microdilution broth method; conditions: Lichtheimia corymbifera, 272, 24 h
Procedure, shortened: (§1)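 CLSI M27-A3 broth microdilution in RPMI 1640 with glutamine, buffered to pH 7.0 with MOPS; DMSO diluent. Yeast inoculum 5 × 10^3 ± 0.2 CFU/mL. Moulds grown on Sabouraud agar 3–10 days before spore harvest, final inoculum 0.5-5 × 10^4 CFU/mL, checked in a Bürker chamber. Incubated dark, humid, 35 °C, read at 24 and 48 h visually and at 540 nm. MIC taken as ≥80% (yeasts) or ≥50% (filamentous) growth reduction versus control.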

Mycobacterium kansasii [3] = experiment: Antimycobacterial activity against Mycobacterium kansasii 6509/96 after 7 days; conditions: 6509/96, 168 h
Procedure, shortened: (§2)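 Šula's semisynthetic medium micromethod at 37 °C, read after 7, 14 and 21 days. The 1.0 McFarland suspension was diluted 10^-4. MIC determined. 6509/96 is a clinical isolate.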

Trichosporon asahii [4] = experiment: Antifungal activity against Trichosporon asahii 1188 after 48 hrs by microdilution broth method; conditions: Trichosporon asahii, 1188, 48 h; procedure, shortened: as §1
Klebsiella pneumoniae [5] = experiment: Antibacterial activity against ESBL-positive Klebsiella pneumoniae J 14368/08 after 48 hrs by microdilution broth method; conditions: J 14368/08, 48 h
Procedure, shortened: (§3)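 Mueller-Hinton broth microdilution (modified M07-A07), pH 7.4 (±0.2). Compounds dissolved in DMSO, tested at final 500 to 0.49 µmol/L. Inoculum in sterile water matched to 0.5 McFarland. Incubated in the dark, humid atmosphere, 35 °C, read at 24 and 48 h visually and at 540 nm. MIC taken as ≥95% growth reduction (IC95) versus control.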

Mycobacterium kansasii [6] = experiment: Antimycobacterial activity against Mycobacterium kansasii 6509/96 after 14 days; conditions: 6509/96, 336 h; procedure, shortened: as §2
Mycobacterium kansasii [7] = experiment: Antimycobacterial activity against Mycobacterium kansasii 235/80 after 21 days; conditions: 235/80, 504 h; procedure, shortened: as §2
[8] = system: Mycobacterium tuberculosis; experiment: Antimycobacterial activity against Mycobacterium tuberculosis H37Rv 331/88 after 21 days; conditions: H37Rv 331/88, 504 h
Lichtheimia corymbifera [9] = experiment: Antifungal activity against Absidia corymbifera 272 after 48 hrs by microdilution broth method; conditions: Lichtheimia corymbifera, 272, 48 h; procedure, shortened: as §1
Staphylococcus aureus [10] = experiment: Antibacterial activity against methicillin-resistant Staphylococcus aureus H 5996/08 after 48 hrs by microdilution broth method; conditions: H 5996/08, 48 h
[11] = system: Staphylococcus epidermidis; experiment: Antibacterial activity against Staphylococcus epidermidis H 6966/08 after 24 hrs by microdilution broth method; conditions: H 6966/08, 24 h; procedure, shortened: as §3
Staphylococcus aureus [12] = experiment: Antibacterial activity against Staphylococcus aureus CCM 4516/08 after 48 hrs by microdilution broth method; conditions: CCM 4516/08, 48 h
Pseudomonas aeruginosa [13] = experiment: Antibacterial activity against Pseudomonas aeruginosa CCM 1961 after 24 hrs by microdilution broth method; conditions: CCM 1961, 24 h; procedure, shortened: as §3
Mycobacterium kansasii [14] = experiment: Antimycobacterial activity against Mycobacterium kansasii 235/80 after 14 days; conditions: 235/80, 336 h; procedure, shortened: as §2
Trichosporon asahii [15] = experiment: Antifungal activity against Trichosporon asahii 1188 after 24 hrs by microdilution broth method; conditions: Trichosporon asahii, 1188, 24 h; procedure, shortened: as §1
Aspergillus fumigatus [16] = experiment: Antifungal activity against Aspergillus fumigatus 231 after 24 hrs by microdilution broth method; conditions: Aspergillus fumigatus, 231, 24 h; procedure, shortened: as §1
Candida tropicalis [17] = experiment: Antifungal activity against Candida tropicalis 156 after 24 hrs by microdilution broth method; conditions: Candida tropicalis, 156, 24 h; procedure, shortened: as §1
Staphylococcus aureus [18] = experiment: Antibacterial activity against Staphylococcus aureus CCM 4516/08 after 24 hrs by microdilution broth method; conditions: CCM 4516/08, 24 h
Candida tropicalis [19] = experiment: Antifungal activity against Candida tropicalis 156 after 48 hrs by microdilution broth method; conditions: Candida tropicalis, 156, 48 h; procedure, shortened: as §1
Nakaseomyces glabratus [20] = experiment: Antifungal activity against Candida glabrata 20/I after 24 hrs by microdilution broth method; procedure, shortened: as §1
Klebsiella pneumoniae [21] = experiment: Antibacterial activity against ESBL-positive Klebsiella pneumoniae J 14368/08 after 24 hrs by microdilution broth method; conditions: J 14368/08, 24 h; procedure, shortened: as §3
Pichia kudriavzevii [22] = experiment: Antifungal activity against Candida krusei E28 after 24 hrs by microdilution broth method; conditions: E28, 24 h; procedure, shortened: as §1
[23] = system: Staphylococcus epidermidis; experiment: Antibacterial activity against Staphylococcus epidermidis H 6966/08 after 48 hrs by microdilution broth method; conditions: H 6966/08, 48 h; procedure, shortened: as §3
Enterococcus sp. [24] = experiment: Antibacterial activity against Enterococcus sp. J 14365/08 after 24 hrs by microdilution broth method; conditions: J 14365/08, 24 h; procedure, shortened: as §3
Escherichia coli [25] = experiment: Antibacterial activity against Escherichia coli CCM4517 after 48 hrs by microdilution broth method; conditions: CCM4517, 48 h; procedure, shortened: as §3
Enterococcus sp. [26] = experiment: Antibacterial activity against Enterococcus sp. J 14365/08 after 48 hrs by microdilution broth method; conditions: J 14365/08, 48 h; procedure, shortened: as §3
Mycobacterium avium [27] = experiment: Antimycobacterial activity against Mycobacterium avium 330/80 after 21 days; conditions: 330/80, 504 h
Pichia kudriavzevii [28] = experiment: Antifungal activity against Candida krusei E28 after 48 hrs by microdilution broth method; conditions: E28, 48 h; procedure, shortened: as §1
[29] = system: Trichophyton mentagrophytes; experiment: Antifungal activity against Trichophyton mentagrophytes 445 after 48 hrs by microdilution broth method; conditions: Trichophyton mentagrophytes, 445, 48 h
Nakaseomyces glabratus [30] = experiment: Antifungal activity against Candida glabrata 20/I after 48 hrs by microdilution broth method; procedure, shortened: as §1
Candida albicans [31] = experiment: Antifungal activity against Candida albicans ATCC 44859 after 48 hrs by microdilution broth method; conditions: ATCC 44859, 48 h; procedure, shortened: as §1
Klebsiella pneumoniae [32] = experiment: Antibacterial activity against Klebsiella pneumoniae D 11750/08 after 24 hrs by microdilution broth method; conditions: D 11750/08, 24 h; procedure, shortened: as §3
Escherichia coli [33] = experiment: Antibacterial activity against Escherichia coli CCM4517 after 24 hrs by microdilution broth method; conditions: CCM4517, 24 h; procedure, shortened: as §3
Klebsiella pneumoniae [34] = experiment: Antibacterial activity against Klebsiella pneumoniae D 11750/08 after 48 hrs by microdilution broth method; conditions: D 11750/08, 48 h; procedure, shortened: as §3
Pseudomonas aeruginosa [35] = experiment: Antibacterial activity against Pseudomonas aeruginosa CCM 1961 after 48 hrs by microdilution broth method; conditions: CCM 1961, 48 h; procedure, shortened: as §3
Aspergillus fumigatus [36] = experiment: Antifungal activity against Aspergillus fumigatus 231 after 48 hrs by microdilution broth method; conditions: Aspergillus fumigatus, 231, 48 h; procedure, shortened: as §1
Mycobacterium avium [37] = experiment: Antimycobacterial activity against Mycobacterium avium 330/80 after 14 days; conditions: 330/80, 336 h
[38] = system: Mycobacterium tuberculosis; experiment: Antimycobacterial activity against Mycobacterium tuberculosis H37Rv 331/88 after 14 days; conditions: H37Rv 331/88, 336 h
Candida albicans [39] = experiment: Antifungal activity against Candida albicans ATCC 44859 after 24 hrs by microdilution broth method; conditions: ATCC 44859, 24 h; procedure, shortened: as §1
Staphylococcus aureus [40] = experiment: Antibacterial activity against methicillin-resistant Staphylococcus aureus H 5996/08 after 24 hrs by microdilution broth method; conditions: H 5996/08, 24 h
Mycobacterium kansasii [41] = experiment: Antimycobacterial activity against Mycobacterium kansasii 235/80 after 7 days; conditions: 235/80, 168 h; procedure, shortened: as §2
Mycobacterium kansasii [42] = experiment: Antimycobacterial activity against Mycobacterium kansasii 6509/96 after 21 days; conditions: 6509/96, 504 h; procedure, shortened: as §2

SMILES: O=C(Nc1cccc(Cl)c1)c1ccc([N+](=O)[O-])cc1O
- MIC [1]: 62.5 µM (≈ 18.3 µg/mL)
- MIC (Lichtheimia corymbifera [2]): 62.5 µM (≈ 18.3 µg/mL)
- MIC (Mycobacterium kansasii [3]): 16 µM (≈ 4.68 µg/mL)
- MIC (Trichosporon asahii [4]): 125 µM (≈ 36.6 µg/mL)
- MIC (Klebsiella pneumoniae [5]): > 500 µM
- MIC (Mycobacterium kansasii [6]): 16 µM (≈ 4.68 µg/mL)
- MIC (Mycobacterium kansasii [7]): 16 µM (≈ 4.68 µg/mL)
- MIC [8]: 16 µM (≈ 4.68 µg/mL)
- MIC (Lichtheimia corymbifera [9]): 250 µM (≈ 73.2 µg/mL)
- MIC (Staphylococcus aureus [10]): 15.6 µM (≈ 4.57 µg/mL)
- MIC [11]: 7.81 µM (≈ 2.29 µg/mL)
- MIC (Staphylococcus aureus [12]): 15.6 µM (≈ 4.57 µg/mL)
- MIC (Pseudomonas aeruginosa [13]): > 500 µM
- MIC (Mycobacterium kansasii [14]): 16 µM (≈ 4.68 µg/mL)
- MIC (Trichosporon asahii [15]): 62.5 µM (≈ 18.3 µg/mL)
- MIC (Aspergillus fumigatus [16]): 62.5 µM (≈ 18.3 µg/mL)
- MIC (Candida tropicalis [17]): > 500 µM
- MIC (Staphylococcus aureus [18]): 7.81 µM (≈ 2.29 µg/mL)
- MIC (Candida tropicalis [19]): > 500 µM
- MIC (Nakaseomyces glabratus [20]): > 500 µM
- MIC (Klebsiella pneumoniae [21]): > 500 µM
- MIC (Pichia kudriavzevii [22]): 62.5 µM (≈ 18.3 µg/mL)
- MIC [23]: 15.6 µM (≈ 4.57 µg/mL)
- MIC (Enterococcus sp. [24]): 500 µM (≈ 146 µg/mL)
- MIC (Escherichia coli [25]): > 500 µM
- MIC (Enterococcus sp. [26]): > 500 µM
- MIC (Mycobacterium avium [27]): 62.5 µM (≈ 18.3 µg/mL)
- MIC (Pichia kudriavzevii [28]): 125 µM (≈ 36.6 µg/mL)
- MIC [29]: 62.5 µM (≈ 18.3 µg/mL)
- MIC (Nakaseomyces glabratus [30]): > 500 µM
- MIC (Candida albicans [31]): > 500 µM
- MIC (Klebsiella pneumoniae [32]): > 500 µM
- MIC (Escherichia coli [33]): > 500 µM
- MIC (Klebsiella pneumoniae [34]): > 500 µM
- MIC (Pseudomonas aeruginosa [35]): > 500 µM
- MIC (Aspergillus fumigatus [36]): 125 µM (≈ 36.6 µg/mL)
- MIC (Mycobacterium avium [37]): 32 µM (≈ 9.37 µg/mL)
- MIC [38]: 8 µM (≈ 2.34 µg/mL)
- MIC (Candida albicans [39]): > 500 µM
- MIC (Staphylococcus aureus [40]): 7.81 µM (≈ 2.29 µg/mL)
- MIC (Mycobacterium kansasii [41]): 8 µM (≈ 2.34 µg/mL)
- MIC (Mycobacterium kansasii [42]): 16 µM (≈ 4.68 µg/mL)
